Calls of active or inactive are those of the source. The calls are words filed in the database; no cut-off is given here.
Tests used:
L6 [1] = assay: Increase in glucose uptake in rat L6 cells at 24 uM pre-treated with compound for 30 mins using 2-deoxy-D-[1,2-3H]glucose and measured after 2 hrs […] by liquid scintillation counting method; format: functional
Outline: (§1)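 L6 myotubes exposed to compound for 2 h at 1.5, 3, 6, 12 or 24 μM; 2-deoxyglucose uptake expressed as fold over untreated control; 3 μM (−)-arctigenin run alongside as positive control; mean ± SEM of 3 independent experiments.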

L6 [2] = assay: Increase in glucose uptake in rat L6 cells at 24 uM pre-treated with compound for 30 mins using 2-deoxy-D-[1,2-3H]glucose and measured after 2 hrs by liquid scintillation counting method; format: functional; outline: as §1
L6 [3] = assay: Ratio of glucose uptake in rat L6 cells at 24 uM after 2 hrs to glucose uptake in rat L6 cells at 24 uM after 2 hrs in presence of 3 uM (-)-arctigenin; format: functional
Outline: (§2)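 Glucose uptake in L6 myotubes after 2 h compound exposure divided by uptake with the 3 μM (−)-arctigenin positive control run in parallel.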

L6 [4] = assay: Ratio of glucose uptake in rat L6 cells at 6 uM after 2 hrs to glucose uptake in rat L6 cells at 6 uM after 2 hrs in presence of 3 uM (-)-arctigenin; format: functional; outline: as §2
L6 [5] = assay: Increase in glucose uptake in rat L6 cells at 6 uM pre-treated with compound for 30 mins using 2-deoxy-D-[1,2-3H]glucose and measured after 2 hrs […] by liquid scintillation counting method; format: functional; outline: as §1
L6 [6] = assay: Increase in glucose uptake in rat L6 cells at 6 uM pre-treated with compound for 30 mins using 2-deoxy-D-[1,2-3H]glucose and measured after 2 hrs by liquid scintillation counting method; format: functional; outline: as §1
L6 [7] = assay: Increase in glucose uptake in rat L6 cells at 3 umol/L pre-treated with compound for 30 mins using 2-deoxy-D-[1,2-3H]glucose and measured after 2 hrs by liquid scintillation counting method relative to control; format: functional; outline: as §1
L6 [8] = assay: Ratio of glucose uptake in rat L6 cells at 1.5 uM after 2 hrs to glucose uptake in rat L6 cells at 1.5 uM after 2 hrs in presence of 3 uM (-)-arctigenin; format: functional; outline: as §2
L6 [9] = assay: Increase in glucose uptake in rat L6 cells at 1.5 uM pre-treated with compound for 30 mins using 2-deoxy-D-[1,2-3H]glucose and measured after 2 hrs by liquid scintillation counting method; format: functional; outline: as §1
L6 [10] = assay: Increase in glucose uptake in rat L6 cells at 1.5 uM pre-treated with compound for 30 mins using 2-deoxy-D-[1,2-3H]glucose and measured after 2 hrs in presence of 3 uM (-)-arctigenin by liquid scintillation counting method; format: functional; outline: as §1
L6 [11] = assay: Induction of AMPK phosphorylation in rat L6 cells at 1.5 uM incubated for 2 hrs by Western blotting method; format: cell-based
Outline: (§3)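 L6 myotubes treated 2 h at the stated concentrations; phosphorylated AMPK and phosphorylated ACC detected by immunoblot.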

L6 [12] = assay: Induction of AMPK activation in rat L6 cells assessed as increase in ACC phosphorylation at 6 uM incubated for 2 hrs by Western blotting method; format: cell-based; outline: as §3
L6 [13] = assay: Induction of AMPK phosphorylation in rat L6 cells at 3 uM incubated for 2 hrs by Western blotting method; format: cell-based; outline: as §3
L6 [14] = assay: Induction of AMPK phosphorylation in rat L6 cells at 6 uM incubated for 2 hrs by Western blotting method; format: cell-based; outline: as §3
L6 [15] = assay: Induction of AMPK activation in rat L6 cells assessed as increase in ACC phosphorylation at 1.5 uM incubated for 2 hrs by Western blotting method; format: cell-based; outline: as §3
L6 [16] = assay: Induction of AMPK activation in rat L6 cells assessed as increase in ACC phosphorylation at 3 uM incubated for 2 hrs by Western blotting method; format: cell-based; outline: as §3
L6 [17] = assay: Increase in glucose uptake in rat L6 cells at 3 uM pre-treated with compound for 30 mins using 2-deoxy-D-[1,2-3H]glucose and measured after 2 hrs by liquid scintillation counting method; format: functional; outline: as §1
L6 [18] = assay: Ratio of glucose uptake in rat L6 cells at 3 uM after 2 hrs to glucose uptake in rat L6 cells at 3 uM after 2 hrs in presence of 3 uM (-)-arctigenin; format: functional; outline: as §2
L6 [19] = assay: Increase in glucose uptake in rat L6 cells at 3 uM […] using 2-deoxy-D-[1,2-3H]glucose and measured after 2 hrs […] by liquid scintillation counting method; format: functional; outline: as §1
L6 [20] = assay: Increase in glucose uptake in rat L6 cells at 0.75 uM to 3 uM pre-treated with compound for 30 mins using 2-deoxy-D-[1,2-3H]glucose and measured after 2 hrs by liquid scintillation counting method; format: functional, cell-based
L6 [21] = assay: Increase in glucose uptake in rat L6 cells at 12 uM pre-treated with compound for 30 mins using 2-deoxy-D-[1,2-3H]glucose and measured after 2 hrs by liquid scintillation counting method; format: functional; outline: as §1
L6 [22] = assay: Ratio of glucose uptake in rat L6 cells at 12 uM after 2 hrs to glucose uptake in rat L6 cells at 12 uM after 2 hrs in presence of 3 uM (-)-arctigenin; format: functional; outline: as §2
L6 [23] = assay: Increase in glucose uptake in rat L6 cells at 12 uM pre-treated with compound for 30 mins using 2-deoxy-D-[1,2-3H]glucose and measured after 2 hrs […] by liquid scintillation counting method; format: functional; outline: as §1

COc1ccc(C[C@H]2COC(=O)[C@@H]2Cc2ccc(O)c(OC)c2)cc1
Activity (L6 [1]): 262.4%
Activity (L6 [2]): 235.1%
Ratio (L6 [3]): 0.896

COc1ccc(C[C@H]2COC(=O)[C@@H]2Cc2ccc(Br)cc2)cc1OC
Ratio (L6 [4]): 0.654
Activity (L6 [5]): 269.2%
Activity (L6 [6]): 176%

COc1cc(C[C@H]2C(=O)CC[C@@H]2Cc2ccc(OC)c(OC)c2)ccc1O
fold change (FC) (L6 [7]): 2.08

COc1ccc(C[C@H]2COC(=O)[C@@H]2Cc2cccc(O)c2)cc1OC
Activity (L6 [1]): 217.8%
Activity (L6 [2]): 180.3%
Ratio (L6 [3]): 0.828

COc1ccc(C[C@H]2C(=O)OC[C@@H]2Cc2ccc(OC)c(OC)c2)cc1
Ratio (L6 [8]): 0.595
Activity (L6 [9]): 108.4%
Activity (L6 [10]): 182.1%

COc1ccc(C[C@H]2C(=O)OC[C@@H]2Cc2ccc(OC)c(OC)c2)cc1O
Ratio (L6 [8]): 0.531
Activity (L6 [9]): 100.4%
Activity (L6 [10]): 188.9%

COc1ccc(C[C@H]2COC(=O)[C@@H]2Cc2ccc(Cl)cc2)cc1OC
Activity (L6 [11]): Active
Ratio (L6 [4]): 1.03
Activity (L6 [5]): 185.5%
Activity (L6 [6]): 191.1%
Activity (L6 [12]): Active
Activity (L6 [13]): Active
Activity (L6 [14]): Active
Activity (L6 [15]): Active
Activity (L6 [16]): Active

COc1ccc(C[C@H]2COC(=O)[C@@H]2Cc2ccc(N)cc2)cc1OC
Activity (L6 [17]): 126.6%
Ratio (L6 [18]): 0.616
Activity (L6 [19]): 205.4%

COc1ccc(C[C@H]2COC(=O)[C@@H]2Cc2ccccc2O)cc1OC
Ratio (L6 [8]): 0.579
Activity (L6 [9]): 137.6%
Activity (L6 [10]): 237.6%

COc1cc(C[C@H]2C(=O)OC[C@@H]2Cc2ccc(OC)c(OC)c2)ccc1O [ARCTIGENIN]
fold change (FC) (L6 [7]): 1.75
Activity (L6 [20]): Dose-dependent effect

COc1ccc(C[C@H]2COC(=O)[C@@H]2Cc2ccc(O)cc2)cc1OC
Activity (L6 [21]): 179.5%
Ratio (L6 [22]): 0.895
Activity (L6 [23]): 200.6%

COc1ccc(C[C@@H]2COC(=O)[C@H]2Cc2ccc(Cl)cc2)cc1OC
Activity (L6 [11]): inactive
Ratio (L6 [8]): 0.494
Activity (L6 [12]): inactive
Activity (L6 [9]): 103.1%
Activity (L6 [10]): 208.9%
Activity (L6 [13]): inactive
Activity (L6 [14]): inactive
Activity (L6 [15]): inactive
Activity (L6 [16]): inactive

COc1ccc(C[C@H]2COC(=O)[C@@H]2Cc2ccc(OC)c(OC)c2)cc1OC
Activity (L6 [17]): 137.1%
Ratio (L6 [18]): 0.577
Activity (L6 [19]): 237.6%
